Drawing on PubChem BioAssay AID504382 (The Scripps Research Institute Molecular Screening Center, 2011), this text covers fluorescence artifact activation for 25 compounds.

In all, about 2,500 compounds went through this assay and about 460 (18%) were called active. A selection follows. Unmarked numbers belong to inactive results.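 Rule for the calls: active = mean activation above a cutoff of low control average plus 3 SD from the earlier screen (cut at about 12% in these data); inactive = the rest.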

This assay in a line: compound fluorescence interference without thin filaments, confirmation, artefact control for cardiac RTF calcium sensitizer project, biochemical (AID 504382). Conditions: IANBD fluorescence interference counterscreen, buffer, EC20 Ca2+; at 7.2 µM; stronger effect = higher value; scaled: EC20 calcium 0, EC100 calcium 100. The procedure, abridged:
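Also added: EC20 calcium, 0.472 mM; dosing: single nominal 7.2 µM compound dose, 0.7% DMSO final; timing: 15 min, 25 °C; detection: fluorescence intensity, excitation 480 nm, emission 540 nm; replicates: each compound tested in triplicate wells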
`CCNc1cccc2c1C(=O)N(C)C2=O`: the fluorescence artifact activation is 0.15%. As for `CCC(=O)N(C)CCc1cc2c(c(OC)c1/C=N/NC(=O)c1ccc(Br)cc1)OCO2`, the fluorescence artifact activation is 0.24%. For `Cc1ccc(S(=O)(=O)c2c(N)n(Cc3ccco3)c3nc4ccccc4nc23)cc1` the value was 0.24%; for `COc1cc(C2C3CN(C)CC=C3C(C#N)=C(N)C2(C#N)C#N)ccc1OC(C)C` (centres undefined), 16.8% (active); for `COc1ccccc1-c1nnc(SCC(=O)Nc2ccc3[nH]c(=O)[nH]c3c2)n1N`, -0.06%. The result for `COC(=O)C1C2CC3c4[nH]c5cc(OC)ccc5c4CCN3CC2CC(OC(=O)CC(C)=O)C1OC` (centres undefined) reads 0.13%; that for `O=C(c1ccc2c(=O)n3c(nc2c1)CCCCC3)N1CCN(c2cccc(Cl)c2)CC1`, 0.04%. Turning to `CC(=O)c1cccc(Nc2cc(C)nc3ccc(C)cc23)c1`, the fluorescence artifact activation is 4.88%.

Turning to `NC(=O)NC(=O)COC(=O)c1cccc(NS(=O)(=O)/C=C/c2ccccc2)c1`, the fluorescence artifact activation was 6.11%. For `CCCN1C(=O)/C(=C/c2ccc(N3CCOCC3)cc2)NC1=S` the value was 131% (active); for `COc1ccc(C(=O)Nc2cc(C(C)=O)c(/C=C/N(C)C)oc2=O)cc1`, 9.8%. For `O=C1OCC/C1=C\c1ccccc1O` the value was -0.06%.

As to `CC(=O)c1nnn(-c2cccc(C#N)c2)c1C`, the fluorescence artifact activation is 0.2%. On to `O=c1[nH]c2ccccc2nc1/C=C/c1ccc(F)cc1`, for which the fluorescence artifact activation was 0.04%.

Take `CCN1C(=O)/C(=C/C=C2/CCCN2C)OC1=S`: the fluorescence artifact activation was 0.08%. As to `CCOc1ccc2ccccc2c1CNCCN1CCOCC1`, the fluorescence artifact activation was 9.02%. For `N#CC1=C(N)Oc2cc(O)c(Cl)cc2C1c1ccccc1F` (centres undefined) the value was 54.3% (active). In the case of `N#Cc1cc(C(=O)c2ccccc2O)cn(-c2nccs2)c1=O`, the fluorescence artifact activation is 12.1% (active). For `COc1ccc2nc3ccccc3nc2c1NC(=O)c1ccc(Cl)cc1Cl` the value was 0.06%; for `C=CCOc1ccc(Br)cc1CNCC`, 6.82%.

For `CCC(C(=O)O)N1C(=O)/C(=C/c2cccn2C)SC1=S` (centres undefined), the fluorescence artifact activation was 4.17%. The result for `Cc1cc2nc3c(=O)n(C4CCCCC4)c(=O)[nH]c3nc2cc1N` reads 9.65%. For `O=C(CSCc1c(F)cccc1Cl)Nc1ccccc1C(=O)N1CCOCC1` the value was 2.06%; for `Cn1nnc(NC(=S)NC(=O)/C=C/c2ccco2)n1`, 0.78%; for `Cn1c(CCNC(=O)c2ccco2)nc2ccccc21`, 350% (active).
